Source: PubChem
M4 ag = human M4 muscarinic receptor agonists, primary screen, CHO-K1 cells, Fluo-8 calcium fluorescence. Muscarinic acetylcholine receptor M4 (Homo sapiens), P08173. CHO-K1 hM4/Gqi5; vehicle 0%, full acetylcholine response 100%. activation, % at 3 µM. actives 0.14% (n = 360,000);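 active = activation above the run mean over all test wells plus 3 SD, cut at about 32% in these data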;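 note: peak over basal fluorescence ratio per well then scaled between controls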
CHRM5 agonist = human M5 muscarinic receptor agonists, primary screen, CHO-K1 cells, Fluo-8 calcium fluorescence | CHO-K1 hM5 cells; 0% DMSO wells, 100% maximal acetylcholine response | AID 624037, 2012 | activation, % at 3 µM | Muscarinic acetylcholine receptor M5 (Homo sapiens), P08912 | actives 0.19% (n = 360,000);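 active = activation above the run's mean over test compounds plus 3 SD, cut at about 23% in these data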;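 note: signal is peak over basal fluorescence ratio across the kinetic read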
Target sequence (P08912 whole entry, looked up): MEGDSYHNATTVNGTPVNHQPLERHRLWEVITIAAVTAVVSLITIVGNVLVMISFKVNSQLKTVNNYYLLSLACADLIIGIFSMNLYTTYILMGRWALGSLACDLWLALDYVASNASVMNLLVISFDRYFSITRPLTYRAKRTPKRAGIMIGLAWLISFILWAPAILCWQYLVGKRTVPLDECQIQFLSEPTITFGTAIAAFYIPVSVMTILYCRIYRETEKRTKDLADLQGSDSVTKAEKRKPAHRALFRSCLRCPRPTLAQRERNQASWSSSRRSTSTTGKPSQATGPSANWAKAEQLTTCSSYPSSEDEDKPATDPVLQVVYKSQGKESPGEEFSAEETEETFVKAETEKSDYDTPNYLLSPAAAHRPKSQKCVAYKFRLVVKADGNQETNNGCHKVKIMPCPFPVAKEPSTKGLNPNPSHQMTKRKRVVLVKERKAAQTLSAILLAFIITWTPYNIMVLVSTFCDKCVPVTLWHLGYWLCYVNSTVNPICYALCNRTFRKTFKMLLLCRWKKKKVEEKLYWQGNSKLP
CHRM4 antagonist = human M4 muscarinic receptor antagonists, primary screen, CHO cells, Fluo-8 calcium fluorescence; CHO-hM4 cells, ACh EC80; inhibition, % at 3 µM; actives 0.73% (n = 360,000); AID 624125, 2012;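 active = inhibition above its plate's cutoff, the mean inhibition of sample wells plus 3 SD, cut at about 27% in these data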
CHRM5 antagonist = human M5 muscarinic receptor antagonists, primary screen, CHO cells, Fluo-8 calcium fluorescence; Muscarinic acetylcholine receptor M5 (Homo sapiens), P08912; CHO-hM5 cells, ACh EC80; inhibition, % at 3 µM; actives 0.59% (n = 360,000); AID 624040, 2012;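 active = inhibition above a per-plate cutoff, the mean of that plate's test compounds plus 3 SD, cut at about 27% in these data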
M5 PAM = human M5 muscarinic receptor positive allosteric modulators, primary screen, CHO-K1 cells, Fluo-8 calcium fluorescence | Muscarinic acetylcholine receptor M5 (Homo sapiens), P08912 | CHO-K1 hM5, ACh EC20 PAM; 0% = ACh EC20, 100% = ACh EC100 | activation, % at 3 µM | actives 0.3% (n = 360,000);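 active = activation above the run cutoff, the mean activation of all test compounds plus 3 SD, cut at about 18% in these data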
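Measured by: Fluo-8 calcium fluorescence; material: human M5 receptor in CHO-K1 cells; schedule: Post-acetylcholine fluorescence recording 140 s; benchmarks: low control EC20 acetylcholine (0%), high control EC100 acetylcholine (100%); read-out: Max/basal fluorescence ratio as % of EC20–EC100 ACh window; compound: single dose, 3 µM nominal final test concentration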
CHRM4 PAM = human M4 muscarinic receptor positive allosteric modulators, primary screen, CHO-K1 cells, Fluo-8 calcium fluorescence; Muscarinic acetylcholine receptor M4 (Homo sapiens), P08173; CHO-K1 hM4/Gqi5, ACh EC20; 0% = ACh EC20, 100% = maximal ACh; actives 0.4% (n = 360,000); activation, % at 3 µM;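 active = activation above its plate's cutoff, the mean activation of sample wells plus 3 SD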
Hits are given with their value; 0 = inactive. Sampled rows, rich in hits. Any-hit rate of the full collection: about 1.9%.

SMILES | M4 ag | CHRM5 agonist | CHRM4 antagonist | CHRM5 antagonist | M5 PAM | CHRM4 PAM
COc1ccc(C)c2sc(NC(=O)C3=COCCO3)nc12 | 0 | 0 | 0 | 0 | 0 | 36
CC(OCCN1CCCC1)(c1ccc(F)cc1)c1ccc(F)cc1 | 0 | 0 | 47 | 36 | 0 | 0
CCOC(=O)/C(C(=Nc1ccccc1)Nc1ccccc1)=C(\C)O | 0 | 0 | 0 | 0 | 0 | 0
Cc1cc(=O)[nH]c(SCC(=O)Nc2ccc(S(=O)(=O)N3CCCCC3)cc2)n1 | 0 | 0 | 0 | 0 | 0 | 0
Oc1ccccc1CN1CCC(C(O)(c2ccccc2)c2ccccc2)CC1 | 0 | 0 | 0 | 0 | 0 | 0
COC(=O)c1cccc(Nc2cc(C)nc(-c3ccccc3O)n2)c1 | 0 | 0 | 0 | 0 | 0 | 0
O=C(O)c1ccccc1-c1nc2cc(Cl)ccc2c(=O)n1O | 0 | 0 | 0 | 0 | 0 | 0
CC(C)(CN1CCN(c2ccccc2)CC1)NS(=O)(=O)c1ccccc1 | 0 | 0 | 31 | 0 | 0 | 0
CCn1cc([N+](=O)[O-])c(C(=O)N2N=C(c3ccc4ccccc4c3)CC2c2ccccc2O)n1 (stereo not drawn) | 0 | 0 | 0 | 0 | 0 | 0
Cn1c(Oc2cccnc2CN2CCCC2)nc2cc(-c3cccc(C(F)(F)F)c3)sc2c1=O | 0 | 0 | 0 | 0 | 0 | 0
COc1ccc(NC(=S)NC(NC(=O)c2cccc(Cl)c2)C(Cl)(Cl)Cl)c([N+](=O)[O-])c1 (stereo not drawn) | 0 | 0 | 0 | 39 | 0 | 0
O=C(NCc1ccco1)c1cccc(NS(=O)(=O)c2cccc(F)c2)c1 | 0 | 0 | 0 | 0 | 0 | 0
Cc1ccc(C(C)C)c(OCC(=O)NNC(=O)Nc2ccccc2)c1 | 0 | 0 | 0 | 0 | 0 | 0
O=C(CCC(=O)NC1CCCCC1)N/N=C/c1ccncc1 | 0 | 0 | 0 | 0 | 0 | 0
c1ccc(-c2noc(-c3cccc4ccccc34)n2)cc1 | 0 | 0 | 0 | 0 | 0 | 16.0
CCC(=O)N1CCN(C(=O)c2ccccc2)CC1 | 0 | 0 | 75 | 0 | 0 | 0
N#Cc1ccc(OCC(=O)Nc2ccc(N3CCCC3)cc2)cc1 | 0 | 0 | 0 | 0 | 0 | 0
Fc1ccc2[nH]c3c(N4CCN(c5ccccc5)CC4)ncnc3c2c1 | 0 | 0 | 38.4 | 50.0 | 0 | 0
CCOc1ccc(NC(=O)CNC(=O)COc2ccccc2)cc1 | 0 | 0 | 0 | 0 | 0 | 0
CCc1nnc(NC(=O)c2ccncc2)s1 | 0 | 0 | 0 | 0 | 20 | 18
Brc1ccccc1OCCCCn1cnc2ccccc21 | 0 | 0 | 0 | 29 | 0 | 0
O=C(c1[nH]c(C(F)(F)F)nc1-c1ccccc1)N1CCN(c2c(Cl)cncc2Cl)CC1 | 46 | 36 | 0 | 0 | 0 | 0
CC(C)C[C@H](NC(=O)OC(C)(C)C)c1nnc(SCc2ccccc2)o1 | 0 | 0 | 0 | 0 | 0 | 0
O=C(O)c1ccc(CNCc2cccc(Cl)c2Cl)cc1 | 0 | 0 | 0 | 0 | 0 | 28
COc1cc(OC)c2c(-c3cccc(-c4ccc(N(C)C)cc4)c3)cc(=O)oc2c1 | 0 | 0 | 0 | 0 | 0 | 0
SMILES | M4 ag | CHRM5 agonist | CHRM4 antagonist | CHRM5 antagonist | M5 PAM | CHRM4 PAM
CC1CCN(CCc2nc3cc(NC(=O)C(C)C)ccc3n2C)CC1 | 0 | 0 | 57.6 | 68.5 | 0 | 0
COc1cccc(Cn2nnc(C(=O)Nc3cc(C)ccc3OC)c2N)c1 | 0 | 0 | 0 | 0 | 0 | 18.3
c1ccc2c(c1)nnn2CNc1nccs1 | 0 | 0 | 0 | 0 | 0 | 22
COc1cc(/C=C2\SC(=S)N(NC(=O)c3ccccc3O)C2=O)ccc1O | 33 | 0 | 0 | 0 | 0 | 0
Cc1ccc(C)c(NC(=O)C(c2ccccc2)N2CCN(CC(=O)N3CCOCC3)CC2)c1 (stereo not drawn) | 0 | 0 | 0 | 0 | 0 | 0
O=[N+]([O-])c1ccccc1S(=O)(=O)N1CCN(C2CCN(Cc3ccccc3)CC2)CC1 | 0 | 0 | 29 | 0 | 0 | 0
CN(C(=O)c1ccc(NC(=O)Cc2cccc(NC(=O)C3CCCN(C(=O)C4CC4)C3)c2)cc1)C1CCCC1 (stereo not drawn) | 0 | 0 | 0 | 0 | 0 | 0
O=c1[nH]c2ccccc2cc1CN(CC1CCCO1)S(=O)(=O)c1ccccc1 (stereo not drawn) | 0 | 0 | 0 | 0 | 0 | 0
Cc1ccc(CNC(=O)CN(C)S(=O)(=O)c2ccc(F)cc2)cc1 | 0 | 0 | 0 | 0 | 20 | 0
O=C(Nc1cccnc1)c1ccc(-c2ccccc2)cc1 | 0 | 0 | 0 | 0 | 0 | 0
O=C(Nc1ccc(S(=O)(=O)N2CCCC2)cc1)c1ccc(CN2CCc3ccccc3C2)cc1 | 0 | 0 | 32 | 0 | 0 | 0
Cc1ccccc1N(CC(=O)N1CCc2ccccc2C1)S(C)(=O)=O | 0 | 0 | 0 | 0 | 0 | 0
COc1ccc(-c2nc(CS(=O)(=O)CC(=O)NCc3ccc4c(c3)OCO4)c(C)o2)cc1 | 0 | 0 | 0 | 0 | 26 | 0
Cc1nc(N)sc1-c1csc(Nc2cc(N(C)C)ccc2Cl)n1 | 0 | 0 | 0 | 0 | 0 | 0
CCOCCCNC(=O)Cn1ncc2c(=O)oc3ccccc3c21 | 0 | 0 | 39 | 0 | 0 | 0
Cc1ccc(CN(C)C[C@@H]2OCc3cnnn3CCCC(=O)N([C@H](C)CO)C[C@H]2C)cc1 | 0 | 0 | 0 | 0 | 0 | 0
Nc1ccc(-c2c3ccc(=O)cc-3oc3cc(O)ccc23)cc1C(=O)O | 548 | 203 | 63 | 30 | 0 | 0
COc1ccc(-c2cnc3ccccc3n2)cc1NC(=O)CNC(=O)c1ccccc1 | 0 | 0 | 0 | 0 | 0 | 0
CC1(c2ccc(OC(F)F)cc2)NC(=O)N(CC(=O)Nc2ccc(S(N)(=O)=O)cc2)C1=O (stereo not drawn) | 0 | 0 | 0 | 0 | 0 | 0
Cc1nc2c(C)cccn2c1/C(O)=C1\C(=O)C(=O)N(CCN(C)C)C1c1ccco1 (stereo not drawn) | 0 | 0 | 0 | 0 | 21 | 0
CCc1nnc(NC(=O)c2cc(-c3ccco3)nc3ccccc23)s1 | 0 | 0 | 0 | 0 | 0 | 0
COc1ccc(S(=O)(=O)N2CCC(C(=O)N[C@@H](C)C(=O)NC3CCCC3)CC2)cc1 | 0 | 0 | 0 | 0 | 32 | 0
O=C(CCN1CCCCC1)c1ccccc1 | 0 | 0 | 0 | 0 | 0 | 0
